This is a sample that favours compounds with a hit; in the whole collection about 1% have one here.
procasp3 activ: procaspase-3 (human) activation | P42574 | recombinant procaspase-3 D3A, Ac-DEVD-pNA absorbance 405 nm | activation, % at 8.5 µM | 330,000 tested, 0.11% active | AID 463141;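 active = activation above the mean of all tested compounds plus 3 SD, cut at about 21% in these data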;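 note: 0% = DMSO alone and 100% = DMSO wells spiked with extra 5 µM PC-3 D3A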
Target sequence (P42574 whole entry D9A/D28A/D175A): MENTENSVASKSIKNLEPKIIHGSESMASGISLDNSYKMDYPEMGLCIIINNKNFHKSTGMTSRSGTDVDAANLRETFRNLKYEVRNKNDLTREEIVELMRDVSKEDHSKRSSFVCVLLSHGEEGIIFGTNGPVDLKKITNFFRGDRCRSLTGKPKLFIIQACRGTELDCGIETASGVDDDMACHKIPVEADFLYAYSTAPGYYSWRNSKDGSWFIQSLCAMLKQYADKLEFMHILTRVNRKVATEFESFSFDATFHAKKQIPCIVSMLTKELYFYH
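Test system: Procaspase-3 D3A mutant, all three cleavage aspartates alanine | Dosing: Single dose, 8.5 µM nominal compound, 0.8% DMSO | Schedule: 1 h preincubation, 2 h reaction | Technique: 405 nm absorbance of p-nitroaniline, reads at 0 and 120 min | Repeats: One well per compound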
PME-1 primary: PME-1 (human) inhibition; Q9Y570; recombinant PME-1, FP-Rh probe fluorescence polarization; inhibition, % at 5.9 µM; 320,000 tested, 0.53% active; AID 2130;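 active = inhibition above the campaign mean of all compounds plus 3 SD, cut at about 26% in these data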;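 note: competitive labeling of PME-1 active site by serine hydrolase directed probe; 0% = PME-1 with DMSO and 100% = wells lacking PME-1 enzyme; inhibitors block probe labeling so polarization falls and inhibition rises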
LYPLA2 counter: blocks human lysophospholipase 2, a PME1 counter-screen; recombinant LYPLA2, FP-Rh probe fluorescence polarization; inhibition, % at 5.9 µM; 320,000 tested, 0.38% active; AID 2177;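 active = inhibition above the screen-wide mean plus 3 SD, limit set per campaign, cut at about 26% in these data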;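 note: 0% = LYPLA2 with DMSO and 100% = wells lacking LYPLA2 enzyme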
LYPLA1 inh: counter-screen for PME1 inhibitors: inhibitors of human LYPLA1 | inhibition, % at 5.9 µM | 320,000 tested, 0.16% active | recombinant LYPLA1, FP-Rh probe fluorescence polarization | O75608 | AID 2174;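 active = inhibition above the mean of all tested compounds plus 3 SD, set per campaign, cut at about 14% in these data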;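 note: inhibitors block serine hydrolase probe labeling of LYPLA1 so polarization falls; 0% = enzyme with DMSO and 100% = wells lacking LYPLA1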
procasp7 counter: activates human procaspase-7, counter-screen for procaspase-3 activators. AID 463210. P55210. 330,000 tested, 0.093% active. activation, % at 8.5 µM. recombinant procaspase-7, Ac-DEVD-pNA absorbance 405 nm; D23A/D198A/D206A triple mutant, cannot self-cleave; scale: DMSO 0, 5 µM enzyme 100;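 active = percent activation above the screen-wide mean plus 3 SD, cut at about 25% in these data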
Target sequence (P55210 whole entry D23A/D198A/D206A): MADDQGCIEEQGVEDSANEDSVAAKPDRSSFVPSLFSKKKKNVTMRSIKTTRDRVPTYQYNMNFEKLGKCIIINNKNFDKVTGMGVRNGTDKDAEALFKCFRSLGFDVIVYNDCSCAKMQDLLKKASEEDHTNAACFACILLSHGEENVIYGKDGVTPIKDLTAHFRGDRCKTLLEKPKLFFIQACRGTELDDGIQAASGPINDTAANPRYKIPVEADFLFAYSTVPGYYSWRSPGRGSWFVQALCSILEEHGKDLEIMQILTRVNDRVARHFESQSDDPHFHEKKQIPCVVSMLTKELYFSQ
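Assay system: Uncleavable procaspase-7 mutant enzyme / Input: 2 µM procaspase-7 mutant as dispensed / Dosing: single nominal 8.5 µM compound dose, 0.8% DMSO final / Timing: 1 h enzyme–compound preincubation and 2 h substrate reaction, both 25 °C / Detection: p-Nitroaniline absorbance at 405 nm, read at 0 and 120 min / Replication: singlicate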
Fam108B inh: blocks mouse Fam108B hydrolase in RBBP9 counter-screen; recombinant Fam108B, FP-Rh probe fluorescence polarization; inhibition, % at 9.51 µM; 300,000 tested, 0.33% active;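 active = inhibition above the screen mean inhibition plus 3 SD, computed separately per campaign, cut at about 18% in these data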;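 note: inhibitors lower polarization as less probe binds the enzyme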
procasp7 triplic: counter-screen: procaspase-7 (human) activation in triplicate. shares compounds with procasp3 activ. recombinant procaspase-7, Ac-DEVD-pNA absorbance; asp23/198/206-to-Ala mutant, cannot self-cleave. activation, % at 8.5 µM. 210 tested, under 10 active. AID 488941;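 active = mean activation above a set limit taken from an earlier procaspase-7 screen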;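 note: 0% = DMSO wells and 100% = DMSO plus 5 µM procaspase-7 enzyme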
proCasp3 confirm: confirmation of human procaspase-3 activators; recombinant PC-3 D3A, Ac-DEVD-pNA absorbance 405 nm; 100% is higher-enzyme control; shares compounds with procasp3 activ; activation, % at 8.5 µM; 210 tested, 10% active;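 active = mean activation above a set limit carried over from the earlier primary screen, cut at about 22% in these data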
* = called active by the depositor.

How did O=[N+]([O-])c1ccc(Nc2nc(N/N=C/c3cccc(F)c3)nc(N3CCCC3)n2)cc1 do in these assays?
procasp3 activ: 7; PME-1 primary: -26; LYPLA2 counter: -35; LYPLA1 inh: -25; procasp7 counter: 9; Fam108B inh: -3

Results for COc1ccc(C2CC(c3cccc(F)c3)=NN2c2ccc(S(N)(=O)=O)cc2)cc1 (stereo not given) ?
procasp3 activ: 37*; procasp7 counter: 20; procasp7 triplic: -22; proCasp3 confirm: -12

How did CCOc1ccc(NC(=O)CN(C)C(=O)c2ccc(C3SCCS3)cc2)cc1OCC do in these assays?
procasp3 activ: 21*; PME-1 primary: 2; LYPLA2 counter: 3; LYPLA1 inh: -2; procasp7 counter: 6; Fam108B inh: 4; procasp7 triplic: -1; proCasp3 confirm: 2

What do the screens show for `Cc1ccc(C)c(SCC(=O)NC(=O)NC2CCCC2)c1`?
procasp3 activ: -2; PME-1 primary: 3; LYPLA2 counter: 5; LYPLA1 inh: 2; procasp7 counter: 6

What do the screens show for `Cn1c(=NC(=O)CS(=O)(=O)c2ccc(F)cc2)sc2ccccc21`?
procasp3 activ: 22*; PME-1 primary: 2; LYPLA2 counter: -2; LYPLA1 inh: 0; procasp7 counter: 7; Fam108B inh: 1; procasp7 triplic: 1; proCasp3 confirm: 3

What do the screens show for `C=CCSC1=N/C(=C\c2sccc2C)C(=O)S1`?
procasp3 activ: 59*; PME-1 primary: -5; LYPLA2 counter: 8; LYPLA1 inh: -1; procasp7 counter: 4; Fam108B inh: 0; procasp7 triplic: -18; proCasp3 confirm: -9

How did Cc1ccc(OCC(=O)NC2CCS(=O)(=O)C2)c([N+](=O)[O-])n1 (stereo not given) do in these assays?
procasp3 activ: 21*; PME-1 primary: -2; LYPLA2 counter: -3; LYPLA1 inh: -1; procasp7 counter: -4; Fam108B inh: 2; procasp7 triplic: 4; proCasp3 confirm: 5

What do the screens show for `COc1ccccc1[C@H]1C(c2cccc(Cl)c2)=NN(c2ccccc2)[C@@H]1CO`?
procasp3 activ: 17; procasp7 counter: -19

Results for CC(=O)Oc1c(-c2ccc(Br)o2)oc2ccccc2c1=O ?
procasp3 activ: 27*; PME-1 primary: 9; LYPLA2 counter: 4; LYPLA1 inh: 0; procasp7 counter: 24; Fam108B inh: 1; procasp7 triplic: -4; proCasp3 confirm: 21*

What do the screens show for `COc1ccccc1[C@@]1(C)ON(c2ccccc2C(F)(F)F)C1=O`?
procasp3 activ: 6; PME-1 primary: 10; LYPLA2 counter: -5; LYPLA1 inh: -1; procasp7 counter: 9

How did NC(=O)Nc1ccc(C(=O)OCC(=O)N2CCCC2=O)cc1 do in these assays?
procasp3 activ: 2; PME-1 primary: -2; LYPLA2 counter: 7; LYPLA1 inh: 3; procasp7 counter: -10

What do the screens show for `COCCN(C(=O)CSCC(=O)Nc1ccc(C)cc1)c1c(N)n(CC(C)C)c(=O)[nH]c1=O`?
procasp3 activ: 61*; PME-1 primary: -5; LYPLA2 counter: -5; LYPLA1 inh: -3; procasp7 counter: 5; procasp7 triplic: 2; proCasp3 confirm: 5

What do the screens show for `C=CCn1c2ccccc2c(=O)c2cc(C#CC3(O)CCCCC3)ccc21`?
procasp3 activ: 150*; PME-1 primary: -14; LYPLA2 counter: -25; LYPLA1 inh: -14; procasp7 counter: -22; Fam108B inh: -13; procasp7 triplic: -21; proCasp3 confirm: -14

How did Cc1c(CCC(=O)NCCCN2CCCC2=O)c(=O)oc2cc(O)ccc12 do in these assays?
procasp3 activ: 26*; PME-1 primary: -2; LYPLA2 counter: 3; LYPLA1 inh: 0; procasp7 counter: 19; Fam108B inh: 8; procasp7 triplic: -21; proCasp3 confirm: -14

How did CCN1C(=O)c2cccc3c(S(=O)(=O)N(C(C)=O)c4ccc(OC(C)=O)cc4)ccc1c23 do in these assays?
procasp3 activ: 24*; procasp7 counter: 0; procasp7 triplic: -22; proCasp3 confirm: -12

Results for O=C(CSc1ccc(-c2ccco2)nn1)Nc1ccccc1 ?
procasp3 activ: -11; PME-1 primary: 1; LYPLA2 counter: 6; LYPLA1 inh: 2; procasp7 counter: -18; Fam108B inh: 7

What do the screens show for `C=CCn1c(O)c(N=NC(=S)Nc2cccc(OC)c2)c2ccccc21`?
procasp3 activ: 34*; PME-1 primary: 6; LYPLA2 counter: 10; LYPLA1 inh: 13; procasp7 counter: -8; Fam108B inh: 7; procasp7 triplic: -6; proCasp3 confirm: 6

What do the screens show for `CCN(CC)c1ccc(C2Nc3cccc4cccc(c34)N2)cc1`?
procasp3 activ: -5; PME-1 primary: 10; LYPLA2 counter: -4; LYPLA1 inh: -5; procasp7 counter: -9; Fam108B inh: 9

Results for Cc1cc(C)cc(NC(=O)CSc2nc3ccccc3nc2N2CCCCC2)c1 ?
procasp3 activ: -2; PME-1 primary: -7; LYPLA2 counter: 0; LYPLA1 inh: -3; procasp7 counter: 4; Fam108B inh: -8

Results for COc1ccc(NC(=O)CSc2nc3ccccc3nc2N2CCCC2)cc1Cl ?
procasp3 activ: 30*; PME-1 primary: -10; LYPLA2 counter: -18; LYPLA1 inh: -10; procasp7 counter: -1; Fam108B inh: -3; procasp7 triplic: -3; proCasp3 confirm: -3

How did Cc1ccc(S(=O)(=O)N(CC(=O)N2CCC(C)CC2)c2ccccc2)cc1 do in these assays?
procasp3 activ: 23*; PME-1 primary: 0; LYPLA2 counter: -3; LYPLA1 inh: 0; procasp7 counter: 1; Fam108B inh: -3; procasp7 triplic: 2; proCasp3 confirm: 5

How did Cc1c(Cl)cccc1NC(=S)N(Cc1cccnc1)Cc1ccccc1Cl do in these assays?
procasp3 activ: 2; PME-1 primary: 0; LYPLA2 counter: -6; LYPLA1 inh: -6; procasp7 counter: -3; Fam108B inh: 0

How did Cc1c(Cc2ccccc2)sc(/N=C/c2c(O)ccc3ccccc23)c1C(N)=O do in these assays?
procasp3 activ: 32*; PME-1 primary: 10; LYPLA2 counter: -10; LYPLA1 inh: -17; procasp7 counter: 10; Fam108B inh: 13; procasp7 triplic: 9; proCasp3 confirm: 26*

High-throughput results: PubChem, The Scripps Research Institute Molecular Screening Center
